IDH1 mut inh – blocks human IDH1 R132H reductase activity. O75874. diaphorase/resazurin fluorescence, 60 min. inhibition, % at 10 µM. 70,000 tested, 0.18% active; in the data active means inhibition above about 34%; inconclusive means no clear call, values can overlap the other calls; inactive means below about 11%;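 further: 0% = DMSO and 100% = no enzyme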
Target sequence (O75874 whole entry R132H): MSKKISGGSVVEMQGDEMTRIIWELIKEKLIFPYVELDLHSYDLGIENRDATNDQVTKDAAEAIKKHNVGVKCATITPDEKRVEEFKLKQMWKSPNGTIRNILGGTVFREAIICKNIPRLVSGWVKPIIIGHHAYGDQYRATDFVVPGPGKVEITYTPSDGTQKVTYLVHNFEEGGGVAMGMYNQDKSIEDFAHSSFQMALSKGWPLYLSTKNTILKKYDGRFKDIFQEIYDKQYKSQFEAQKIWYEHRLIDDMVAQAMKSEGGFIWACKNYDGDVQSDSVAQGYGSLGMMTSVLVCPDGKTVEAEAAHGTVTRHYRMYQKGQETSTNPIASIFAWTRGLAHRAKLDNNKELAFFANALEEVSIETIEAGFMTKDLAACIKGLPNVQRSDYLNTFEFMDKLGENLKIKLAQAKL
T cruzi growth-1 – inhibitors of T. cruzi proliferation. T. cruzi beta-gal in NIH3T3, GalScreen luminescence, 90 h. inhibition, % at 8.34 µM. 77,000 tested, 5.9% active;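 active means mean inhibition above about 93%, with at least 55% of replicates each passing it, limit read from the data, passing the limit was not always enough; inconclusive means only one of those two conditions holds; inactive means neither condition holds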
GASC1 inh – KDM4C (human) demethylase inhibition; Q9H3R0; 96,000 tested, 0.15% active; GST-KDM4C 2-372, H3K9me3 peptide, LANCE TR-FRET; inhibition, % at 12.5 µM;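 active means mean replicate inhibition above about 25%, with at least 55% of replicates also reaching it, limit read from the data, passing the limit was not always enough; inconclusive means only one of those two conditions met; inactive means neither condition met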
Target sequence (Q9H3R0 2-372 limits assumed): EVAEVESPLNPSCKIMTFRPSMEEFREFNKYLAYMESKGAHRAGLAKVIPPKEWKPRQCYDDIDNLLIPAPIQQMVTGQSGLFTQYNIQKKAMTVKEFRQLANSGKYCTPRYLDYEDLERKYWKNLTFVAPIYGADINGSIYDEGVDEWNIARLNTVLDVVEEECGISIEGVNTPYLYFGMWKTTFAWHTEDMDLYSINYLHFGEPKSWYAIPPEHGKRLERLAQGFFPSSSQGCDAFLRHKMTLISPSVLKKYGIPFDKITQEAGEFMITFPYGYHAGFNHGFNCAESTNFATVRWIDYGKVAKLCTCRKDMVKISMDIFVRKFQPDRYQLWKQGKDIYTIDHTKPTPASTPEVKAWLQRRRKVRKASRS
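Material: GST-tagged GASC-1 (JMJD2C) catalytic fragment, aa 2-372 / Quantity: enzyme final amount 10 nM / Medium: HEPES buffer, pH 7.5, plus ascorbate / Doses: one test concentration per compound / Incubation: 30 min reaction, 60 min detection, RT / Measured by: LANCE TR-FRET / Read-out: inhibition from TR-FRET ratio decrease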
T cruzi growth-2 – blocks T. cruzi growth in NIH3T3 host cells; shares compounds with T cruzi growth-1; T. cruzi beta-gal in NIH3T3, GalScreen luminescence, 90 h; 5,600 tested, 72% active; inhibition, % at 8.35 µM;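 active means mean replicate inhibition above about 95% and at least 55% of replicates individually reaching it, limit read from the data; inconclusive means only one of the two criteria is met; inactive means neither criterion is met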
T cruzi growth-3 – inhibitors of T. cruzi proliferation. shares compounds with T cruzi growth-1. T. cruzi beta-gal in NIH3T3, GalScreen luminescence, 90 h. inhibition, % at 2.09 µM. 5,600 tested, 21% active;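 active means mean inhibition above about 95%, with at least 55% of replicates also reaching it, limit read from the data; inconclusive means meets just one of the two conditions; inactive means meets neither condition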;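 further: plate controls were neutral control median for no effect and positive control median for full effect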
NIH3T3 tox – kills mouse NIH/3T3 fibroblasts; shares compounds with T cruzi growth-1; NIH/3T3 viability, CellTiter-Glo ATP luminescence, 90 h; cytotoxicity (signal decrease), % at 8.35 µM; 5,600 tested, 14% active; AID 651742;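 active means mean signal decrease across replicates above about 35% based on untreated-well scatter, with enough replicates individually passing, limit read from the data; inconclusive means no rule stated though some were filed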;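 further: 0% = median of neutral control wells and 100% = median of positive control wells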
3T3 cytotox 2 – NIH/3T3 (mouse) viability loss | shares compounds with T cruzi growth-1 | NIH/3T3 viability, CellTiter-Glo ATP luminescence, 90 h | 5,600 tested, 56% active | inhibition, % at 24.9 µM;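 active means mean loss of cell viability signal at or above a set limit, and enough replicates individually reaching it; inconclusive means meets only the mean limit or only the replicate share; inactive means meets neither condition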;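 further: 0% = median of neutral control wells and 100% = median of positive control wells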
* = called active by the depositor; ? = inconclusive; . = no result given. Shown is part of a subset that was picked to be rich in hits.

SMILES	IDH1 mut inh	T cruzi growth-1	GASC1 inh	T cruzi growth-2	T cruzi growth-3	NIH3T3 tox	3T3 cytotox 2
O=C(CSc1nnc(-c2cccs2)n1-c1ccc(Cl)cc1)c1ccc(Cl)cc1	0.5	.	.	.	.	.	.
O=C(NCCc1ccccc1)[C@H]1[C@H](CO)[C@H]2Cn3c(cccc3=O)[C@@H]1N2C(=O)C1CCC1	.	99.2*	0.3	66.1	21.0	9.9	-11.3
C=C1[C@H]2CC[C@H](C(=O)O)[C@@]23CC[C@H](C3)C1(C)C	0.0	.	.	.	.	.	.
Cc1ccc(S(=O)(=O)Nc2ccc3c(c2)C(=O)N([C@@H](C)CO)C[C@@H](C)[C@@H](CN(C)S(=O)(=O)c2ccc(C)cc2)OCCCC[C@@H](C)O3)cc1	0.9	91.3	0.4	.	.	.	.
Cn1cnc(S(=O)(=O)N2CCCCN3[C@H](C2)[C@H](c2ccc(C#CC4CCCC4)cc2)[C@@H]3CO)c1	.	31.9	-1.2	.	.	.	.
CC(=O)N(C)C[C@H]1Oc2cc(-c3ccc(F)cc3)ccc2S(=O)(=O)N([C@@H](C)CO)C[C@H]1C	-2.5	6.0	-0.4	.	.	.	.
CN(C)CC(=O)N1CCCCN2[C@H](CO)[C@@H](c3ccc(-c4cncnc4)cc3)[C@H]2C1	.	-17.8	1.6	.	.	.	.
C[C@@H]1CN([C@@H](C)CO)C(=O)c2cccc(NC(=O)c3ccncc3)c2O[C@@H]1CN(C)Cc1ccc(C(=O)Nc2ccccc2N)cc1	.	?	0.8	89.1	48.2	21.2	67.3*
CCCC#Cc1ccc2c(c1)O[C@H](CN(C)C(=O)C1CCCCC1)[C@@H](C)CN([C@@H](C)CO)S2(=O)=O	4.3	94.7*	-0.1	88.1	99.9*	-25.2	104.2*
COc1cccc(S(=O)(=O)N(C)C[C@H]2OCc3cn(nn3)CCCC(=O)N([C@@H](C)CO)C[C@H]2C)c1	.	42.9	0.1	.	.	.	.
O=S(=O)(c1ccccc1)N1C[C@@H]2[C@H](c3ccccc31)[C@H](CO)N2Cc1ccc2c(c1)OCO2	.	110.5*	-5.5	105.4*	61.2	24.0	13.4
Cc1cc(-c2ccccc2)nc(SCC(=O)Nc2ccccc2C#N)n1	0.3	.	.	.	.	.	.
C[C@@H]1CCCCO[C@@H](CN(C)Cc2ccc3c(c2)OCO3)[C@@H](C)CN([C@@H](C)CO)C(=O)c2cc(NC(=O)Nc3ccc(F)cc3)ccc2O1	4.5	97.8*	-2.2	110.5*	81.4	-2.7	16.9
COc1cccc(-c2ccc3c(c2)O[C@H](CN(C)Cc2cccnc2)[C@H](C)CN([C@H](C)CO)S3(=O)=O)c1	-0.1	112.5*	0.3	97.0*	64.3	54.1*	63.9*
COc1ccc(NC(=O)Nc2ccc3c(c2)C(=O)N([C@@H](C)CO)C[C@H](C)[C@H](CN(C)C(=O)Nc2ccc4c(c2)OCO4)OCCCC[C@H](C)O3)cc1	.	?	11.1	108.4*	42.2	7.4	-12.1
COC(=O)c1cc(OC)c(OC)cc1NC(=O)C(C)Oc1ccc(OC)cc1 (centres undefined)	0.5	.	.	.	.	.	.
CN1c2ccc(-c3cccc(F)c3)cc2[C@@H]2[C@@H](CCN2C(=O)C2CCOCC2)[C@H]1CO	.	59.4	1.0	.	.	.	.
Cc1cc(N(CC(N)=O)S(C)(=O)=O)ccc1Br	-0.1	.	.	.	.	.	.
Cn1nc(-c2ccc(NCc3cccnc3)c([N+](=O)[O-])c2)c2ccccc2c1=O	0.3	.	.	.	.	.	.
CC(C)CC#Cc1ccc2c(c1)O[C@H](CN(C)Cc1ccccc1)[C@@H](C)CN([C@H](C)CO)S2(=O)=O	0.3	105.9*	0.8	96.6*	88.7	-3.3	104.7*
OC[C@@H]1[C@H](c2ccc(-c3ccccc3F)cc2)[C@H]2CN(Cc3ccncc3)CCCCN12	.	106.7*	3.1	92.8	84.7	45.8*	102.9*
COc1ccc(OC)c(S(=O)(=O)N2CCC(C(=O)Nc3cccc(F)c3)CC2)c1	0.0	.	.	.	.	.	.
C[C@@H]1CCCCO[C@@H](CN(C)C)[C@H](C)CN([C@@H](C)CO)C(=O)c2cc(NC(=O)Nc3ccc(F)cc3)ccc2O1	3.6	0.1	4.7	.	.	.	.
COc1ccc(NC(=O)Nc2ccc3c(c2)C(=O)N([C@@H](C)CO)C[C@H](C)[C@@H](CN(C)S(=O)(=O)c2c(C)noc2C)OCCCC[C@H](C)O3)cc1	2.7	107.2*	-3.9	101.7*	-7.6	-12.3	-7.2
C/C=C/c1cnc2c(c1)C(=O)N([C@@H](C)CO)C[C@@H](C)[C@H](CN(C)Cc1ccccc1F)O2	-2.9	.	-1.9	.	.	.	.
SMILES	IDH1 mut inh	T cruzi growth-1	GASC1 inh	T cruzi growth-2	T cruzi growth-3	NIH3T3 tox	3T3 cytotox 2
C[C@H](CO)N1C[C@H](C)[C@H](CN(C)S(=O)(=O)c2cccc(F)c2)Oc2cc(C#CCN(C)C)ccc2S1(=O)=O	-0.5	.	3.5	.	.	.	.
C[C@H](CO)N1C[C@H](C)[C@@H](CN(C)C(=O)C2CCCCC2)OCCCC[C@H](C)Oc2ccc(NC(=O)Nc3ccc(F)cc3)cc2C1=O	.	84.1	-0.8	.	.	.	.
COc1ccc(C)cc1N(CC(=O)Nc1ccc(C)c(Cl)c1)S(C)(=O)=O	-0.3	.	.	.	.	.	.
C[C@H]1CN([C@@H](C)CO)S(=O)(=O)c2ccc(C#CCN(C)C)cc2O[C@H]1CN(C)S(=O)(=O)c1cccc(F)c1	-1.9	.	1.5	.	.	.	.
Cc1c(CCC(=O)O)c(=O)oc2c(C)c(OCc3cccc4ccccc34)ccc12	0.2	.	.	.	.	.	.
CN(C)CC(=O)N1CCCCN2[C@H](CO)[C@H](c3ccc(-c4cccnc4)cc3)[C@H]2C1	.	108.0*	0.0	69.7	0.9	-5.7	2.1
C[C@@H]1CN([C@H](C)CO)S(=O)(=O)c2ccc(C#CCN(C)C)cc2O[C@@H]1CN(C)S(=O)(=O)c1cccc(F)c1	-0.1	.	1.8	.	.	.	.
Cc1ccccc1Cn1cc(NC(=O)C2CC(c3ccc(Cl)cc3)=NO2)cn1 (centres undefined)	0.1	.	.	.	.	.	.
CC(=O)c1ccc(NC(=O)CSc2nc(-c3ccccc3)cc(=O)[nH]2)cc1	0.1	.	.	.	.	.	.
C[C@H](CO)N1C[C@H](C)[C@@H](CN(C)C(=O)Nc2cccc(F)c2)Oc2cc(/C=C/c3ccccc3)ccc2S1(=O)=O	-0.1	121.5*	-0.3	98.7*	114.3*	12.9	35.3*
O=C(C[C@H]1C[C@@H]2c3cc(NC(=O)c4ccc5c(c4)OCO5)ccc3O[C@@H]2[C@@H](CO)O1)NCc1ccc(Oc2ccccc2)cc1	0.1	147.9*	-1.1	110.8*	43.3	41.9*	34.1*
Cc1ccc(S(=O)(=O)N(C)C[C@H]2OCCCC[C@H](C)Oc3ccc(NC(=O)Nc4ccc(F)cc4)cc3C(=O)N([C@@H](C)CO)C[C@H]2C)cc1	.	59.4	-1.5	.	.	.	.
Cc1cccc(S(=O)(=O)N2C[C@@H](O)COC[C@@H]3O[C@H](CC(=O)Nc4ccc(-c5ccccc5)cc4)CC[C@H]32)c1	.	119.5*	-0.5	106.6*	73.7	?	41.2*
COc1ccc(C(C)=O)cc1CSc1nnc(-c2cccc(Br)c2)n1-c1ccccc1	-0.5	.	.	.	.	.	.
Cc1cc(NC(=O)CN(c2c(C)cccc2C)S(C)(=O)=O)ccc1Br	-0.1	.	.	.	.	.	.

Screening results deposited in PubChem BioAssay by Broad Institute.
